This note sets out measurements from ChEMBL document CHEMBL1795214, “Discovery of novel xanthone derivatives as xanthine oxidase inhibitors” (Bioorg Med Chem Lett, 2011).

Test [1] addresses T1, Xanthine dehydrogenase/oxidase (Bos taurus, UniProt P80457). The test can be described thus: Inhibition of bovine Xanthine oxidase assessed as reduction in uric acid level by spectrophotometry.
Test [2] addresses T1, Xanthine dehydrogenase/oxidase. The test can be described thus: Inhibition of bovine Xanthine oxidase assessed as reduction in uric acid level at 10 ug/ml by spectrophotometry. To be noted: cattle. In short, it runs like this:
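Single-concentration screen at 10 μg/mL. XO activity was followed spectrophotometrically as uric acid formation at 293 nm and reported as percent inhibition. Below 60% inhibition at this concentration was recorded as not active.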

T1 sequence (P80457 whole entry): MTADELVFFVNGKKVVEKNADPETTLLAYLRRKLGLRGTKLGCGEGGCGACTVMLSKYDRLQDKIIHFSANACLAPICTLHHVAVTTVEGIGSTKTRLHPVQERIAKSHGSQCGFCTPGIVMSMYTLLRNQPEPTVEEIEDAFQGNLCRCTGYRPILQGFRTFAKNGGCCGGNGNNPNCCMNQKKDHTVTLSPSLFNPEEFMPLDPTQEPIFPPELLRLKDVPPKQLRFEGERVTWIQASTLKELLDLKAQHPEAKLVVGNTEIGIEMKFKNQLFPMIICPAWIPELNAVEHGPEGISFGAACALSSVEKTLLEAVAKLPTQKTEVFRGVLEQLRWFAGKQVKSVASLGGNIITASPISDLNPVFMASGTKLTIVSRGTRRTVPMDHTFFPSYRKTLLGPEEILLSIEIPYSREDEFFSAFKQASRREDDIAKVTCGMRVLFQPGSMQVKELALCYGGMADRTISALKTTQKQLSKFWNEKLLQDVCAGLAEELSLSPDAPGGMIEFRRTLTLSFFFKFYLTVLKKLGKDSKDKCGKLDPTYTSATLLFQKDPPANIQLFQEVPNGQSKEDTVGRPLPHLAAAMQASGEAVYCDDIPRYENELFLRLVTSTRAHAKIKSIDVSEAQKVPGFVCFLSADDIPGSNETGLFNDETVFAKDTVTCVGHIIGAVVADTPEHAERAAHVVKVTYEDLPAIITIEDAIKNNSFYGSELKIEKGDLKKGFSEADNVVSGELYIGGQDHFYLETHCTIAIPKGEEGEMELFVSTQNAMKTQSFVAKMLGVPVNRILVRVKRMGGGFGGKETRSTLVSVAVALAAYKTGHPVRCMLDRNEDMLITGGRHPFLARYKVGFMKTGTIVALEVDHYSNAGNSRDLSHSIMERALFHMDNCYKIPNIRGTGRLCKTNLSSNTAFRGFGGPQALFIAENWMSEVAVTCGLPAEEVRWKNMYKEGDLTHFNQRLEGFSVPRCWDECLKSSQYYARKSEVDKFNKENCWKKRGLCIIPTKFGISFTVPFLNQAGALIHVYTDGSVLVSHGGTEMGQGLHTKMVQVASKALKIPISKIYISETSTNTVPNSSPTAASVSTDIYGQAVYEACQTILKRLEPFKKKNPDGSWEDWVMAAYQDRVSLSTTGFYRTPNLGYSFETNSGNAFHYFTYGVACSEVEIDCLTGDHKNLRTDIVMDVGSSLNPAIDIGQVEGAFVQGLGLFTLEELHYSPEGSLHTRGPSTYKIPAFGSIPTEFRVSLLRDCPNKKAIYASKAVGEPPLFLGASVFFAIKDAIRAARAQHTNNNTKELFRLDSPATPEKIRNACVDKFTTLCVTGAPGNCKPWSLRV

Turning to `Cc1ccccc1COc1cc(O)cc2oc3cc(O)c(O)cc3c(=O)c12`, the IC50 (in general, the concentration that gives 50% inhibition) in test [1] is 7.08 µM. On the same count and under the same terms, as for `O=c1c2cc(O)c(O)cc2oc2cc(O)cc(OCc3ccc(Br)cc3)c12`, the figure is 20.1 µM; as for `Cc1ccc(COc2cc(O)cc3oc4cc(O)c(O)cc4c(=O)c23)cc1`, 5.73 µM. As for `O=c1c2cc(O)c(O)cc2oc2cc(O)cc(OCc3ccccc3F)c12`, the inhibition (in general, the share of the control response that was lost under treatment) at 10 µg/mL in test [2] is less than 60%. On the same count and under the same terms, as for `O=c1c2cc(O)c(O)cc2oc2cc(O)cc(OCc3c(Cl)cccc3Cl)c12`, the figure is less than 60%; as for `O=c1c2cc(O)c(O)cc2oc2cc(O)cc(OCc3cccc([N+](=O)[O-])c3)c12`, less than 60%. In the case of `Cc1cccc(COc2cc(O)cc3oc4cc(O)c(O)cc4c(=O)c23)c1`, in test [1], the IC50 turned out to be 13.6 µM.

Consider `O=c1c2cc(O)c(O)cc2oc2cc(O)cc(OCc3ccccc3Cl)c12`, for which the concentration for half-maximal inhibition (IC50) in test [1] was 6.41 µM. With `O=c1c2cc(O)c(O)cc2oc2cc(O)cc(OCc3cccc(Cl)c3)c12`, the inhibition at 10 µg/mL in test [2] was less than 60%. As to `N#Cc1cccc(COc2cc(O)cc3oc4cc(O)c(O)cc4c(=O)c23)c1`, the inhibition at 10 µg/mL in test [2] was less than 60%. Same read-out and setting: to `O=c1c2cc(O)c(O)cc2oc2cc(O)cc(OCc3cccc(F)c3)c12` belongs less than 60%; to `O=c1c2cc(O)c(O)cc2oc2cc(O)cc(OCc3ccccc3[N+](=O)[O-])c12`, less than 60%. As to `O=c1c2cc(O)c(O)cc2oc2cc(O)cc(OCc3ccc(Cl)cc3)c12`, the half-maximal inhibitory concentration (IC50) in test [1] was 4.7 µM. Same read-out and setting: as for `N#Cc1ccc(COc2cc(O)cc3oc4cc(O)c(O)cc4c(=O)c23)cc1`, the figure is 4.67 µM. On to `O=c1c2cc(O)c(O)cc2oc2cc(O)cc(OCc3ccc(Cl)cc3Cl)c12`, for which the inhibition at 10 µg/mL in test [2] was less than 60%. Still for that read-out and setting: as for `O=c1c2cc(O)c(O)cc2oc2cc(O)cc(OCc3cccc(Br)c3)c12`, the figure is less than 60%; as for `O=c1c2cc(O)c(O)cc2oc2cc(O)cc(OCc3ccc([N+](=O)[O-])cc3)c12`, less than 60%. On the same count and under the same terms, to `O=c1c2cc(O)c(O)cc2oc2cc(O)cc(OCc3ccc(F)cc3)c12` belongs less than 60%; to `O=c1c2cc(O)c(O)cc2oc2cc(O)cc(OCc3ccccc3Br)c12`, less than 60%; to `N#Cc1ccccc1COc1cc(O)cc2oc3cc(O)c(O)cc3c(=O)c12`, less than 60%.
